Experimental data taken from ChEMBL document CHEMBL1275328, “Targeting the polyamine transport system with benzazepine- and azepine-polyamine conjugates” (J Med Chem, 2010).
Where a name gives a salt, the structure may show the parent alone. The source made the active and inactive calls. The rule behind the calls is not given here.

Key:
L1210 [1] = experiment: Ratio of spermidine Km to compound Ki for polyamine transport system in mouse L1210 cells; assay type: cell-based
In short: (§1)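 2 × 10^6 L1210 cells in 0.6 mL HBSS/20 mM HEPES, 10 min uptake at 37 °C of 1 μM [14C]spermidine with increasing competitor concentrations. IC50 obtained by iterative sigmoidal curve fitting, Ki by Cheng-Prusoff. Spermidine Km from Lineweaver-Burke analysis of uptake at rising labelled substrate. Mean ± SD, three determinations.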

[2] = Inhibition of [14C]spermidine uptake at polyamine transport system in mouse L1210 cells after 10 mins; assay type: cell-based; in short: as §1
L1210 [3] = experiment: Drug uptake in mouse L1210 cells expressing polyamine transport system after 24 hrs by HPLC; assay type: ADME, cell-based; conditions: l1210, 24 h
In short: (§2)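 Compound given at 0.1 to 100 μM for 24 h exposure; medium RPMI 1640/10% FCS with 2 mM aminoguanidine. CHO cells seeded at 2 × 10^5 cells/mL and dosed 24 h after seeding. L1210 cells seeded at 4 × 10^4 cells/mL and dosed at seeding. Cells washed thrice in cold 0.14 M NaCl, sonicated in 0.2 N HClO4. Extracts analysed by ion-pair C18 HPLC with post-column OPA/N-acetylcysteine fluorescence (ex 345, em 455 nm). Protein measured on pellet.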

CHO = experiment: Drug uptake in CHO cells expressing polyamine transport system after 24 hrs by HPLC; assay type: ADME, cell-based, Cricetulus griseus; conditions: chinese hamster; in short: as §2
L1210 [4] = experiment: Drug uptake in mouse L1210 cells expressing polyamine transport system in presence of ornithine decarboxylase inhibitor DFMO after 48 hrs by HPLC; conditions: l1210, 48 h
L1210 [5] = experiment: Cytostatic toxicity against mouse L1210 cells expressing polyamine transport system after 48 hrs by MTT assay; assay type: ADME, cell-based; conditions: l1210, 48 h
In short: (§3)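 L1210 cells seeded at 5 × 10^4 cells/mL in RPMI 1640 with 10% FCS and 2 mM aminoguanidine, 37 °C, 5% CO2. Compound added at seeding, 48 h exposure. Growth read as MTT formazan absorbance at 540 nm. Growth taken relative to untreated control cells. Means of three or more experiments.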

L1210 [6] = experiment: Cytostatic toxicity against mouse L1210 cells expressing polyamine transport system assessed as effect on cell growth upto 20 uM after 48 hrs by MTT assay; assay type: ADME, cell-based; conditions: l1210, 48 h; in short: as §3
L1210 [7] = experiment: Inhibition of reversion of DFMO-induced cytostatic effect against mouse L1210 cells expressing polyamine transport system at 20 uM pretreated with 20 uM spermidine for 24 hrs after DFMO addition measured after 48 hrs by MTT assay; assay type: functional, cell-based
In short: (§4)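 L1210 cells seeded in 5 mM DFMO. After 24 h, free putrescine, spermidine or spermine added with or without 20 μM test compound. Growth measured by MTT assay 48 h later.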

L1210 [8] = experiment: Inhibition of reversion of DFMO-induced cytostatic effect against mouse L1210 cells expressing polyamine transport system at 20 uM pretreated with 100 uM putrescine for 24 hrs after DFMO addition measured after 48 hrs by MTT assay; assay type: functional, cell-based; in short: as §4
L1210 [9] = experiment: Inhibition of reversion of DFMO-induced cytostatic effect against mouse L1210 cells expressing polyamine transport system at 20 uM pretreated with 1 uM spermine for 24 hrs after DFMO addition measured after 48 hrs by MTT assay; assay type: functional, cell-based; in short: as §4
[10] = Cytostatic toxicity against mouse L1210 cells expressing polyamine transport system assessed as cell viability at 100 uM after 48 hrs by trypan blue assay; assay type: ADME, cell-based
In short: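 L1210 cells exposed 48 h to 100 μM compound, viability scored by Trypan blue exclusion.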

[11] = Cytostatic toxicity against mouse L1210 cells expressing polyamine transport system assessed as reduction in cell growth at 10 uM after 48 hrs by MTT assay; assay type: ADME, cell-based; in short: as §3
L1210 [12] = experiment: Ratio of drug uptake in mouse L1210 cells at 10 uM in presence of 5 mM ornithine decarboxylase inhibitor DFMO to drug uptake in mouse L1210 cells at 10 uM after 48 hrs by HPLC; assay type: ADME, cell-based; conditions: l1210, 48 h
In short: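 L1210 cells seeded at 4 × 10^4 cells/mL and given 10 μM conjugate at seeding, ±5 mM DFMO, medium containing 2 mM aminoguanidine. Harvest at 48 h, washed in cold 0.14 M NaCl, perchloric extract. Intracellular conjugate measured by ion-pair HPLC with OPA fluorescence. Ratio is DFMO/control accumulation. Mean ± SD of three determinations; Student's t test.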

| Drug uptake (L1210 [3]) | Drug uptake (CHO) | Structure (SMILES) | Ratio (L1210 [1]) | Ki [2] [µM] | also measured |
| --- | --- | --- | --- | --- | --- |
|  |  | NCCCCNCCCCN [HOMOSPERMIDINE] | 1.03 | 2.3 |  |
| Dose-dependent effect | Dose-dependent effect | Cl.NCCCCNCCCNC1=Nc2ccccc2CCC1 | 0.54 | 4.4 |  |
|  |  | NCCCNCCCCNCCCN | 1.77 | 1.34 |  |
| Dose-dependent effect | Dose-dependent effect | Cl.NCCCNCCCCNCCCNC1=Nc2ccccc2CCC1 | 15.8 | 0.15 | Drug uptake (L1210 [4]): Active |
|  |  | NCCCNCCCNCCCN [NORSPERMINE] | 1.57 | 1.51 |  |
|  |  | NCCCCCNCCCN | 0.29 | 8.03 |  |
| Dose-dependent effect | Dose-dependent effect | Cl.NCCCNCCCCNCCCNC1=NCCCCC1 | 6.77 | 0.35 | Drug uptake (L1210 [4]): Active |
|  |  | Cl.NCCCNCCCCNCCCNC1=Nc2ccc(N)cc2CCC1 | 12.5 | 0.19 | Activity (L1210 [5]): Toxic |
|  |  | NCCCNC[C@@H](O)[C@@H](O)CNCCCNC1=Nc2ccccc2CCC1 | 1.05 | 2.25 |  |
|  |  | Cl.NCCCNCCCCNCCCNC1=Nc2ccc([N+](=O)[O-])cc2CCC1 | 19.8 | 0.12 | Activity (L1210 [6]): Non-toxic; inhibition (L1210 [7]): Active; inhibition (L1210 [8]): Active; inhibition (L1210 [9]): Active |
| Dose-dependent effect | Dose-dependent effect | Cl.Cl.NCCCCNC1=Nc2ccccc2CCC1 | 0.067 | 35.1 |  |
| Dose-dependent effect | Dose-dependent effect | Cl.NCCCNCCCNC1=NCCCCC1 | 0.015 | 161 | Drug uptake (L1210 [4]): Active |
| Dose-dependent effect | Dose-dependent effect | Cl.NCCCCNCCCCNC1=NCCCCC1 | 0.43 | 5.47 | Drug uptake (L1210 [4]): Active; viability at 48 h, 100 µM [10]: > 95%; inhibition at 48 h, 10 µM [11]: 65% |
|  |  | NCCCNC[C@@H](O)[C@@H](O)CNCCCN | 0.45 | 5.27 |  |
|  |  | NCCCCCCCCN | 0.098 | 24.1 |  |
|  |  | NCCCCNCCCCNCCCCN [HOMOSPERMINE] | 3.25 | 0.73 |  |
|  |  | NCCCCN [PUTRESCINE DIHYDROCHLORIDE] | 0.011 | 208 |  |
|  |  | NCCCCCCCCNC1=Nc2ccccc2CCC1 | 0.019 | 126 |  |
|  |  | Cl.NCCCNCCCCNCCCNC1=Nc2ccc(Br)cc2CCC1 | 16.9 | 0.14 | Activity (L1210 [5]): Toxic |
|  |  | COc1ccc2c(c1)CCCC(NCCCNCCCCNCCCN)=N2.Cl | 10.3 | 0.23 | Activity (L1210 [5]): Toxic |
|  |  | NCCCCNCCCCNCCCCNC1=Nc2ccccc2CCC1 | 11.9 | 0.2 |  |
| Dose-dependent effect | Dose-dependent effect | Cl.Cl.NCCCCNC1=NCCCCC1 | 0.003 | 763 | Drug uptake (L1210 [4]): Active |
| Dose-dependent effect | Dose-dependent effect | Cl.NCCCCNCCCNC1=NCCCCC1 | 0.16 | 14.6 | Ratio (L1210 [12]): 4; Drug uptake (L1210 [4]): Active; viability at 48 h, 100 µM [10]: > 95%; inhibition at 48 h, 10 µM [11]: 30% |
|  |  | NCCCCCCCCNC1=NCCCCC1 | 0.013 | 183 |  |
| Dose-dependent effect | Dose-dependent effect | Cl.NCCCNCCCCNC1=NCCCCC1 | 0.053 | 44.7 | Drug uptake (L1210 [4]): Active |
| Dose-dependent effect | Dose-dependent effect | Cl.NCCCCCNCCCNC1=NCCCCC1 | 0.051 | 45.9 | Drug uptake (L1210 [4]): Active |
|  |  | NCCCNCCCN [NORSPERMIDINE TRIHYDROCHLORIDE] | 0.46 | 5.12 |  |
|  |  | NCCCNCCCNCCCNC1=Nc2ccccc2CCC1 | 2.69 | 0.88 |  |
